Bioassay records deposited in PubChem by The Scripps Research Institute Molecular Screening Center.
TAAR1 antag = human TAAR1 antagonists, primary screen, Fluo-8 calcium fluorescence, CHO RD-HGA16 cells | inhibition, % at 3 µM | antagonist | 360,000 tested, 1.5% active | Trace amine-associated receptor 1 (Homo sapiens), Q96RJ0;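 active = inhibition above a per-plate cutoff, the mean inhibition of test compounds on that plate plus 3 SD, cut at about 49% in these data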;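 also: 0% = DMSO plus EC80 beta-PEA response and 100% = DMSO alone without agonist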
Target sequence (Q96RJ0 whole entry, looked up): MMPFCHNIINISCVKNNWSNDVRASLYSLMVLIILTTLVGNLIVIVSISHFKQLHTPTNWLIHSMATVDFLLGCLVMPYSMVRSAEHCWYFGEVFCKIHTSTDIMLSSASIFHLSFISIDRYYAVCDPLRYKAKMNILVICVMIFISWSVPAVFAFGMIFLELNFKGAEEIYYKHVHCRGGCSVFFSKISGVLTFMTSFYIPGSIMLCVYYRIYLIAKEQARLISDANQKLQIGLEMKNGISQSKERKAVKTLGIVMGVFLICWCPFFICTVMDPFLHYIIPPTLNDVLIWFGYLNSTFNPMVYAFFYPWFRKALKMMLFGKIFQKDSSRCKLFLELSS
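Test system: hTAAR1-expressing CHO RD-HGA16 cells, Gα16-coupled; Probe or stimulus: EC80 β-phenethylamine stimulus; Compound dosing: single nominal final test compound concentration of 3 µM; Timing: 140 s kinetic read after compound, 140 s after agonist; Signal: Fluo-8 calcium-sensitive fluorescence; Measure: % inhibition of agonist calcium response; Controls: DMSO and EC80 PEA controls.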
TAAR1 agonist = human TAAR1 agonists, primary screen, Fluo-8 calcium fluorescence, CHO RD-HGA16 cells; vehicle wells 0%, saturating PEA agonist 100%; Trace amine-associated receptor 1 (Homo sapiens), Q96RJ0; 360,000 tested, 0.99% active; activation, % at 3 µM; AID 624467, 2012;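 active = activation above the mean activation of all test compounds in the run plus 3 SD, cut at about 38% in these data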
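Test system: RD-HGA16 (CHO) cells co-expressing Gα16 and hTAAR1; dosing: one-point dosing at 3 µM (nominal); timing: 17-24 h seeding, 75 min 37 °C dye, 30 min RT; signal: kinetic Fluo-8 calcium fluorescence; read-out basis: % activation relative to PEA EC100 response; controls: DMSO and PEA EC100; replicates: n 1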
GPR7 antagonist = GPR7 receptor antagonists, primary screen, cell-based, fluorescence, single concentration. GPR7-expressing cells, fluorescence antagonist assay. inhibition, % at 4.4 µM. 290,000 tested, 1.1% active; in the data active = inhibition above about 16%, passing the limit was not always enough;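 also: cells stimulated with the agonist NPW; 0% = agonist with vehicle and 100% = vehicle without agonist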
Target sequence (P48145 whole entry, looked up): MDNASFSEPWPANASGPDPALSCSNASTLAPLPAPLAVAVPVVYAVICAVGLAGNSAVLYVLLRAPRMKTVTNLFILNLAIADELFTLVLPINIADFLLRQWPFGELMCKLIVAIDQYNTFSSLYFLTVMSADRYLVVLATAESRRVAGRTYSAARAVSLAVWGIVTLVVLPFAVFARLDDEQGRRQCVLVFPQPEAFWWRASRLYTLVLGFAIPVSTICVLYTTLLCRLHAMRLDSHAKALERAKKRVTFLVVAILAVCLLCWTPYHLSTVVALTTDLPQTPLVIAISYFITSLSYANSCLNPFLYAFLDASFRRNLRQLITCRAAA
OX1R antag-1 = OX1R (HCRTR1) antagonists, primary screen, fluorescence, CHO/OX1R cells, Fluo-8 calcium, orexin A. Orexin/Hypocretin receptor type 1 (Homo sapiens), O43613. Fluo-8 calcium fluorescence. inhibition, % at 5 µM. 330,000 tested, 0.43% active;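 active = inhibition above its plate's threshold, mean inhibition of all tested compounds on the plate plus 3 SD, cut at about 37% in these data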;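 also: 0% = orexin A challenge wells and 100% = SB-334867-A antagonist wells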
OX1R antag-2 = antagonists of human orexin 1 receptor (OX1R). AID 485270, 2010. OX1R-expressing cells, FRET antagonist read-out. inhibition, % at 6.6 µM. 330,000 tested, 1.8% active; in the data active = inhibition mostly above about 38%, no sharp cut-off; inactive = mostly below about 40%;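 also: 0% = agonist challenge alone and 100% = reference antagonist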
CHO parental Ca = ATP-evoked calcium signal inhibitors, parental CHO, primary screen, counter-screen for OX1R antagonist project, cell-based, fluorescence, Fluo-8 calcium dye; parental CHO-K1, ATP-induced calcium, Fluo-8 fluorescence; inhibition, % at 5.6 µM; 330,000 tested, 0.63% active; AID 463079, 2010;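 active = inhibition above that plate's mean sample inhibition plus 3 SD, cut at about 26% in these data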;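 also: 0% = ATP-challenged DMSO wells and 100% = DMSO wells without ATP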
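Assay system – parental CHO cells · Reagent – ATP stimulus · Detection – intracellular calcium via Fluo-8 no-wash fluorescent dye · Evaluation – percent inhibition of ATP-evoked calcium rise, normalized to controls · Controls – ATP wells versus no-ATP DMSO wells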
Active calls of the source: *; nt = not tested or not shown. The list is not random: actives were taken first. Their share in the collection is about 4.5%.

SMILES | TAAR1 antag | TAAR1 agonist | GPR7 antagonist | OX1R antag-1 | OX1R antag-2 | CHO parental Ca
O=c1c2ccccc2sn1-c1cc(S(=O)(=O)N2CCOCC2)ccc1N1CCOCC1 | 36 | 87* | -7 | -13 | 7 | -8
COc1cccc(/C=N/NC(=O)c2cc3c(OC)cccc3[nH]2)c1OC | 55* | 9 | 4 | -5 | 67* | -18
N#Cc1c(Cl)nsc1NC(=O)c1ccccc1 | -2 | 16 | 3 | -5 | 61* | 7
C[C@H](CO)N1C[C@H](C)[C@@H](CN(C)Cc2cccnc2)Oc2ncc(-c3cccc(C#N)c3)cc2C1=O | -3 | 1 | nt | nt | nt | nt
CCn1c(=O)c2cc(C(=O)Nc3ccc(OC)cc3OC)sc2c2ccccc21 | 6 | 0 | -19 | 1 | 13 | -5
C=CC[C@H](CC(=O)N(CCO)Cc1ccccc1)C(=O)N[C@H](COC(=O)[C@@H](CC=C)Cc1ccc(F)cc1)Cc1ccccc1 | 52* | 8 | nt | 5 | 18 | -5
O=C1c2ccccc2S(=O)(=O)N1Cc1nnc(-c2ccccc2Br)o1 | 0 | 37 | 4 | nt | nt | nt
CCCCCCCCCCCCOC(=O)C[N+](C)(C)C | 49* | 38* | -12 | -17 | 5 | -3
CCC(=O)NC(C)c1cc(Cl)c2ccccc2c1O (centres undefined) | 22 | 13 | nt | 25 | 34 | -9
COCOCCn1cc(CN2CCS(=O)(=O)N(Cc3ccc(-c4ccc(Cl)nc4)cc3)C(CC(C)C)C2=O)nn1 (centres undefined) | 49* | 12 | nt | nt | nt | nt
CCCCN(CCCC)CC(O)COc1ccccc1C(=O)Nc1ccccc1 (centres undefined) | -21 | 0 | 20* | -24 | 22 | -15
Cc1cccc(C)c1OCC(=O)Nn1c(COc2ccccc2)nc2ccccc2c1=O | 51* | 6 | 10 | -9 | 13 | -9
CCN1C(=O)c2cccc3c(S(=O)(=O)N(C(C)=O)c4ccc(OC(C)=O)cc4)ccc1c23 | 49* | 21 | nt | -13 | 10 | -12
COC(=O)Cn1c(O)c(N=NC(=O)CNC(=O)c2ccncc2)c2ccccc21 | -22 | 2 | -1 | -11 | 70* | -11
CSc1nc2nc(Cl)c(Cl)nc2[nH]1 | -4 | 2 | nt | nt | nt | nt
COc1cccc(C2=NCCc3cc4c(cc32)OCO4)c1OC | -12 | -1 | -11 | -20 | 18 | -3
COc1cc(NC(=O)C2CCCN(S(=O)(=O)c3cccc4nsnc34)C2)cc(OC)c1 (centres undefined) | 18 | 9 | -2 | -9 | 48* | -5
Nc1c(Cl)ncnc1N/N=C/c1cccc(O)c1 | 0 | 12 | -12 | -15 | 72* | -10
CC(=O)Nc1ccc(S(=O)(=O)NCCc2ccc(F)cc2)cc1 | 5 | 4 | -14 | -12 | 10 | -5
CCc1nnc(NC(=O)CCC(=O)N2CCN(CCc3ccccc3)CC2)s1 | -41 | 4 | nt | -20 | 5 | -12
O=C(CN1CCN(S(=O)(=O)c2ccc(Cl)cc2)CC1)NCC1(N2CCOCC2)CCCCC1 | -13 | 4 | nt | -49 | 6 | -12
Cc1cccn2c(=O)c3cc(C(=O)NC4CCCC4)c(=N)n(CC4CCCO4)c3nc12 (centres undefined) | 8 | 0 | -4 | -26 | 55* | -18
CCc1ccc(-c2nc(CN3CCC(C(=O)NCCN(CC)c4ccccc4)CC3)c(C)o2)cc1 | -4 | 25 | -6 | -26 | 2 | -18
Cc1ccc(S(=O)(=O)N2CCN(Cc3cccc(F)c3)CC2)cc1 | -3 | 6 | nt | -21 | 6 | -23
Cc1ccc(NC(=O)CN(C)S(=O)(=O)c2cccc3nsnc23)cc1 | -3 | 10 | 1 | -16 | 53 | 0
SMILES | TAAR1 antag | TAAR1 agonist | GPR7 antagonist | OX1R antag-1 | OX1R antag-2 | CHO parental Ca
CC(CCc1ccccc1)NC(=O)COC(=O)c1ccc([N+](=O)[O-])cc1 (centres undefined) | -4 | 0 | 2 | -23 | 13 | -18
O=C(NCc1ccco1)C(c1ccccc1)N(C(=O)Cc1cccs1)c1ccccc1F (centres undefined) | 58* | 10 | 2 | -24 | 38 | -15
CCCCNc1cnn(-c2ccccc2)c(=O)c1Cl | 0 | 9 | 8 | -24 | 19 | 0
O=CNc1cc(-c2cccc(F)c2)cn2c(-c3ccc(F)c(Cl)c3)cnc12 | -2 | 0 | nt | nt | nt | nt
O=C(NC(=S)Nc1cccc([N+](=O)[O-])c1)c1ccccc1 | -9 | 1 | -2 | -18 | 5 | -21
O=C(Nc1ccccc1)c1ccc2nc(-c3ccco3)c(-c3ccco3)nc2c1 | 0 | 1 | -1 | 71* | 102* | -24
C=CCn1c(C)cc(C(=O)CSc2nc3ccccc3c(=O)[nH]2)c1C | 67* | 17 | -6 | 55* | 61* | 55*
CCN1C(=O)c2cccc3c(S(=O)(=O)NCc4ccccc4)ccc1c23 | 12 | 4 | nt | -7 | 8 | -27
Cc1ccc(N=Cc2c(O)c3ccccc3oc2=O)c(C)c1 | -21 | 0 | -13 | -9 | 2 | -8
C=C1C(=O)OCC2C(C(=O)O)=CC3C(C)C(C)=CC123 (centres undefined) | -10 | 1 | nt | nt | nt | nt
CCOC(=O)C1=CCN(S(=O)(=O)c2ccccc2C)C1c1cccc(Cl)c1 (centres undefined) | 28 | 3 | nt | nt | nt | nt
COC(=O)C1=C(C)NC2=C(C(=O)CC(c3cccs3)C2)C1c1ccsc1 (centres undefined) | 3 | 10 | 22* | -21 | 22 | -10
C=CCNc1nc(NCc2ccc(N(C)C)cc2)c2sc(-c3ccccc3)cc2n1 | -1 | 1 | nt | nt | nt | nt
O=C1N=C(N2CCOCC2)S/C1=C\c1ccncc1 | -30 | 2 | -15 | 0 | 39* | 3
Cc1ccc([C@@H]2CC(=O)[C@@H]3CN(S(=O)(=O)c4ccc(C)cc4)[C@H](c4ccc(Cl)cc4)C[C@@H]3N2S(=O)(=O)c2ccc(C)cc2)cc1 | -11 | 4 | nt | nt | nt | nt
O=[N+]([O-])c1ccc(N=NN(CCO)CCO)cc1 | 4 | 3 | -7 | 1 | 47* | -1
O=C(N/N=C/c1ccco1)c1cc([N+](=O)[O-])cc([N+](=O)[O-])c1 | -1 | 7 | -13 | -6 | 64* | -14
O=[N+]([O-])c1ccc(-c2nc(Cl)c3c(n2)CCCC3)o1 | -16 | 0 | nt | nt | nt | nt
O=c1onc(-c2ccccc2)n1Cc1ccc([N+](=O)[O-])cc1 | -19 | 2 | nt | nt | nt | nt
CN(C)CCNc1ccc(-c2nn(C)c(=O)c3ccccc23)cc1[N+](=O)[O-] | 7 | 5 | -8 | -14 | 42* | -1
CCC(Sc1nnc(-c2ccco2)n1C)C(=O)Nc1nnc(C)s1 (centres undefined) | -5 | -1 | -7 | -24 | 13 | -8
